Calls of active or inactive are those of the source. No cut-off for these calls is given here.
Columns and labels:
[1] = target: T1, Toll-like receptor 9 (Mus musculus) (UniProt Q9EQU3); test: Activation of mouse TLR9 expressed in HEK293 assessed as induction of NF-kappaB activity reporter gene assay; assay type: cell-based
T1 sequence (whole entry): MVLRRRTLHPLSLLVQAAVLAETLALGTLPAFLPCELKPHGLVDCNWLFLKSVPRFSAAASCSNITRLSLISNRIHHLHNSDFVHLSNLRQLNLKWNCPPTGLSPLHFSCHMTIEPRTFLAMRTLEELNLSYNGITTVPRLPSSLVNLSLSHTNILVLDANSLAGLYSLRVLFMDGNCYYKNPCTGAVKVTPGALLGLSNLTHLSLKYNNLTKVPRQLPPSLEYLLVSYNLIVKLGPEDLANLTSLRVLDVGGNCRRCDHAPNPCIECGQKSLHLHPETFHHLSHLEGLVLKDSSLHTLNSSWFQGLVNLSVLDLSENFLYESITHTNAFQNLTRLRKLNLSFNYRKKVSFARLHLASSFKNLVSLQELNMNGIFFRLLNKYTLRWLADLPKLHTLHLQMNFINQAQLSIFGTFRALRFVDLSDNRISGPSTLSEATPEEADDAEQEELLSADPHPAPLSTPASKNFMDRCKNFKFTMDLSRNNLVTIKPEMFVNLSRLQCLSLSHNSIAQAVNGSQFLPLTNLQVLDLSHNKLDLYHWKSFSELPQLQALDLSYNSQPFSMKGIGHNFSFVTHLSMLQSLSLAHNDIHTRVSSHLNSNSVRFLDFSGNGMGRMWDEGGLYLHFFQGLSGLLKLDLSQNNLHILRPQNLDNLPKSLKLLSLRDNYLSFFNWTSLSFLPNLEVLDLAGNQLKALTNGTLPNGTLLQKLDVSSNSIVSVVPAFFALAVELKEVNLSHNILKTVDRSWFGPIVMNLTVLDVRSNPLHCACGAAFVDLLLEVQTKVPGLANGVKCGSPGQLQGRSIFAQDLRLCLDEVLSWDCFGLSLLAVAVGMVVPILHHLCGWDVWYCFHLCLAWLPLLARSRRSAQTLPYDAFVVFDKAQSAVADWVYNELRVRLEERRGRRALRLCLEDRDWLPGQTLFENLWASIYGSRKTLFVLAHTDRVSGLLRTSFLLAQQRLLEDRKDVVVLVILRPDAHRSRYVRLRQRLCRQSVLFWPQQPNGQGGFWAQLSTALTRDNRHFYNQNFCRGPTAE

[2] = target: Toll-like receptor 3 (Homo sapiens) (UniProt O15455); test: Activation of human TLR3 expressed in HEK293 assessed as induction of NF-kappaB activity reporter gene assay; assay type: cell-based
Toll-like receptor 3 (Homo sapiens), sequence (O15455 whole entry): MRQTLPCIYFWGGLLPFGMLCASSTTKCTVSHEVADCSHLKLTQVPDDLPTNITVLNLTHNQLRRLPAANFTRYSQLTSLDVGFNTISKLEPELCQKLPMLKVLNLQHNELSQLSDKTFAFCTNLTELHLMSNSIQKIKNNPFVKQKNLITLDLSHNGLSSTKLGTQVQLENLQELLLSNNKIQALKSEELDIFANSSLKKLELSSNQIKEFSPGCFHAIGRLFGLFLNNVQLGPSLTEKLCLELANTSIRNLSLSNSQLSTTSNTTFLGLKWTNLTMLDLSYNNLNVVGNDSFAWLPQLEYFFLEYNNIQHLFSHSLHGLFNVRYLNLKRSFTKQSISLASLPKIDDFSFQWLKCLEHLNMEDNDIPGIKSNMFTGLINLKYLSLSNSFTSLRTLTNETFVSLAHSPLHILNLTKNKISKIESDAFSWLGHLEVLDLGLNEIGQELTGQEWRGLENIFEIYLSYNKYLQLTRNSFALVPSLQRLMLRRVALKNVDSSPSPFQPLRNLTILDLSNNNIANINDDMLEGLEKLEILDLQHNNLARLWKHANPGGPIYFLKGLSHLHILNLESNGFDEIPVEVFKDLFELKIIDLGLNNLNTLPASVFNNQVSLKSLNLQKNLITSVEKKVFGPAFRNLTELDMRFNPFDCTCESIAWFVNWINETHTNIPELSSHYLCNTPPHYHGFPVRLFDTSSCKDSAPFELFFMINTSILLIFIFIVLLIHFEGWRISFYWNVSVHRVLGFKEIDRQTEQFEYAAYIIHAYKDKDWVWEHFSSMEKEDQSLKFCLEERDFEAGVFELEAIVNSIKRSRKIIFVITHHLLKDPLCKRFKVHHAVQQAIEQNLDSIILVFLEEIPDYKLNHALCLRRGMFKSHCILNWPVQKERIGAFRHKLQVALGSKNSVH

[3] = target: T2, Toll-like receptor 7 (Homo sapiens) (UniProt Q9NYK1); test: Activation of human TLR7 expressed in HEK293XL assessed as fold induction of NF-kappaB activity at 50 ug/ml after 18 hrs by reporter gene assay relative to control
T2 sequence (whole entry): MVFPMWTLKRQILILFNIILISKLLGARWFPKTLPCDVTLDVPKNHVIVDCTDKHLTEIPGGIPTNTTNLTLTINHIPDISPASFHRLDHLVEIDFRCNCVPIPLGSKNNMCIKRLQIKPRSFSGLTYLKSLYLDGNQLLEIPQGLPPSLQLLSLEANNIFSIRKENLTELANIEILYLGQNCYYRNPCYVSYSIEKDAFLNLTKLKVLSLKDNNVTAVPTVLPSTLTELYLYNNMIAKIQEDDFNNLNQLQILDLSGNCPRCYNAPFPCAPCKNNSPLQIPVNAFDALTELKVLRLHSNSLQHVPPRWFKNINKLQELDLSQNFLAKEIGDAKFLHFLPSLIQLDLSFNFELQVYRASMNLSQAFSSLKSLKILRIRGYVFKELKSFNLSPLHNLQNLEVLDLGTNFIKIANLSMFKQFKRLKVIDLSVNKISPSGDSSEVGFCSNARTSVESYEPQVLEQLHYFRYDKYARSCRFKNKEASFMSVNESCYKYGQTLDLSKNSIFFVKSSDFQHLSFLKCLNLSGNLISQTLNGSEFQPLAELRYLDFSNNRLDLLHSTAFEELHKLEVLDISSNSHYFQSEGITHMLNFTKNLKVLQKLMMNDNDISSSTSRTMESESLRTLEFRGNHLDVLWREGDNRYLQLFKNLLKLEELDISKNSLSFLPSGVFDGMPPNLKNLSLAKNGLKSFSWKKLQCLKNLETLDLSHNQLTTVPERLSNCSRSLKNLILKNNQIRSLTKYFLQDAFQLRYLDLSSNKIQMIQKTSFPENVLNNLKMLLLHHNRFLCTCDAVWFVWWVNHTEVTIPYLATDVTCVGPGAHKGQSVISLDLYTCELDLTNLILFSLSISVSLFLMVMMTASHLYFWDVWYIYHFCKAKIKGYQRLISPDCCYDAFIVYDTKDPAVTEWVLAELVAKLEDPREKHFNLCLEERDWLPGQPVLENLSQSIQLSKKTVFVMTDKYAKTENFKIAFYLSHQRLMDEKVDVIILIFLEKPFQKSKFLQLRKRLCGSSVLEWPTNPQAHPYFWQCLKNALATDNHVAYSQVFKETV
Procedure, shortened: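 HEK293 cells stably expressing human TLR7 or TLR8, transiently transfected with SEAP reporter plasmid; medium replaced, SIMRA compounds added, 18 h incubation. Supernatant SEAP measured by QuantiBlue; expressed as fold increase in NF-κB activity over PBS control. Tabulated data at 50 μg/mL, representative of three independent experiments.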

Splenocyte [4] = test: Immunomodulatory activity in C57BL/6 mouse splenocytes bearing TLR7 receptor assessed as IL6 release at 100 ug/ml after 24 hrs by ELISA; assay type: functional, cell-based
Procedure, shortened: (§1)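 C57BL/6 splenocytes in RPMI 1640 with 10% FBS, penicillin/streptomycin, 2 mM L-glutamine, plated at 5 × 10^6 cells/mL; compounds in PBS added, 37 °C for 24 h. Supernatant IL-12 and IL-6 by ELISA; representative of three independent experiments.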

Homo sapiens = species on record: Homo sapiens; test: Ratio of human TLR7 activity to human TLR8 activity
Procedure, shortened: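 TLR7/TLR8 ratio computed from fold NF-κB (SEAP reporter) activation in HEK293 cells stably expressing human TLR7 versus TLR8, compounds at 50 μg/mL, 18 h exposure; representative of three independent experiments.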

PBMC [5] = test: Immunomodulatory activity in human PBMC assessed as induction of IL12 at 100 ug/ml after 24 hrs; assay type: functional, cell-based
Procedure, shortened: (§2)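 Human PBMCs plated at 5 × 10^6 cells/mL; compounds dissolved in PBS added at various concentrations, 37 °C for 24 h. Supernatant cytokines/chemokines quantified with human Luminex multiplex kit.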

PBMC [6] = test: Immunomodulatory activity in human PBMC assessed as induction of TNFalpha at 100 ug/ml after 24 hrs; assay type: functional, cell-based; procedure, shortened: as §2
PBMC [7] = test: Immunomodulatory activity in human PBMC assessed as induction of IFN-alpha at 100 ug/ml after 24 hrs
Splenocyte [8] = test: Immunomodulatory activity in C57BL/6 mouse splenocytes bearing TLR7 receptor assessed as IL12 release at 100 ug/ml after 24 hrs by ELISA; assay type: functional, cell-based; procedure, shortened: as §1

Activity [1] | Activity [2] | fold change (FC) [3] | Activity (Splenocyte [4]) | Ratio (Homo sapiens) | Activity (Splenocyte [8]) | Compound | Activity (PBMC [5]) [pg/mL] | Activity (PBMC [6]) [pg/mL] | IFN-alpha (PBMC [7]) [pg/mL]
inactive | inactive | 25 | Active | 15.6 | Active | Nc1ccn([C@@H]2O[C@H](COP(=O)(S)O[C@H]3[C@@H](O)[C@H](n4ccc5c(=O)[nH]c(N)nc54)O[C@@H]3COP(=O)(S)O[C@H]3[C@@H](O)[C@H](n4cnc5c(N)ncnc54)O[C@@H]3COP(=O)(S)O[C@H]3[C@@H](O)[C@H](n4cnc5c(N)ncnc54)O[C@@H]3COP(=O)(S)O[C@H]3[C@@H](O)[C@H](n4ccc5c(=O)[nH]c(N)nc54)O[C@@H]3COP(=O)(S)O[C@H]3[C@@H](O)[C@H](n4ccc(=O)[nH]c4=O)O[C@@H]3COP(=O)(S)O[C@H]3[C@@H](O)[C@H](n4ccc(=O)[nH]c4=O)O[C@@H]3COP(=O)(S)O[C@H]3[C@@H](O)[C@H](n4cnc5c(N)ncnc54)O[C@@H]3COP(=O)(S)O[C@H]3[C@@H](O)[C@H](n4cnc5c(N)ncnc54)O[C@@H]3CO)[C@@H](OP(=O)(S)OC[C@H]3O[C@@H](n4ccc(=O)[nH]c4=O)[C@H](O)[C@@H]3OP(=O)(S)OC[C@H]3O[C@@H](n4ccc(=O)[nH]c4=O)[C@H](O)[C@@H]3OP(=O)(S)OCC(O)COP(=O)(S)O[C@H]3[C@@H](O)[C@H](n4ccc(=O)[nH]c4=O)O[C@@H]3COP(=O)(S)O[C@H]3[C@@H](O)[C@H](n4ccc(=O)[nH]c4=O)O[C@@H]3COP(=O)(S)O[C@H]3[C@@H](O)[C@H](n4ccc(N)nc4=O)O[C@@H]3COP(=O)(S)O[C@H]3[C@@H](O)[C@H](n4ccc5c(=O)[nH]c(N)nc54)O[C@@H]3COP(=O)(S)O[C@H]3[C@@H](O)[C@H](n4cnc5c(N)ncnc54)O[C@@H]3COP(=O)(S)O[C@H]3[C@@H](O)[C@H](n4cnc5c(N)ncnc54)O[C@@H]3COP(=O)(S)O[C@H]3[C@@H](O)[C@H](n4ccc5c(=O)[nH]c(N)nc54)O[C@@H]3COP(=O)(S)O[C@H]3[C@@H](O)[C@H](n4ccc(=O)[nH]c4=O)O[C@@H]3COP(=O)(S)O[C@H]3[C@@H](O)[C@H](n4ccc(=O)[nH]c4=O)O[C@@H]3COP(=O)(S)O[C@H]3[C@@H](O)[C@H](n4cnc5c(N)ncnc54)O[C@@H]3COP(=O)(S)O[C@H]3[C@@H](O)[C@H](n4cnc5c(N)ncnc54)O[C@@H]3CO)[C@H]2O)c(=O)n1 (stereo partly drawn) | 401 | 29.3 | 95.5
inactive | inactive | 17.5 | Active | 10.9 | Active | Nc1ccn([C@@H]2O[C@H](CO[C@H]3[C@@H](O)[C@H](n4cnc5c(N)ncnc54)O[C@@H]3COP(=O)(S)O[C@H]3[C@@H](O)[C@H](n4ccc5c(=O)[nH]c(N)nc54)O[C@@H]3COP(=O)(S)O[C@H]3[C@@H](O)[C@H](n4ccc(=O)[nH]c4=O)O[C@@H]3COP(=O)(S)O[C@H]3[C@@H](O)[C@H](n4cnc5c(N)ncnc54)O[C@@H]3COP(=O)(S)O[C@H]3[C@@H](O)[C@H](n4ccc5c(=O)[nH]c(N)nc54)O[C@@H]3COP(=O)(S)O[C@H]3[C@@H](O)[C@H](n4ccc(=O)[nH]c4=O)O[C@@H]3CO)[C@@H](OP(=O)(S)OC[C@H]3O[C@@H](n4ccc5c(=O)[nH]c(N)nc54)[C@H](O)[C@@H]3OP(=O)(S)OC[C@H]3O[C@@H](n4cnc5c(N)ncnc54)[C@H](O)[C@@H]3OP(=O)(S)OC[C@H]3O[C@@H](n4ccc(=O)[nH]c4=O)[C@H](O)[C@@H]3OP(=O)(S)OC[C@H]3O[C@@H](n4ccc(=O)[nH]c4=O)[C@H](O)[C@@H]3OP(=O)(S)OCC(O)COP(=O)(S)O[C@H]3[C@@H](O)[C@H](n4ccc(=O)[nH]c4=O)O[C@@H]3COP(=O)(S)O[C@H]3[C@@H](O)[C@H](n4ccc(=O)[nH]c4=O)O[C@@H]3COP(=O)(S)O[C@H]3[C@@H](O)[C@H](n4cnc5c(N)ncnc54)O[C@@H]3COP(=O)(S)O[C@H]3[C@@H](O)[C@H](n4ccc5c(=O)[nH]c(N)nc54)O[C@@H]3COP(=O)(S)O[C@H]3[C@@H](O)[C@H](n4ccc(N)nc4=O)O[C@@H]3CO[C@H]3[C@@H](O)[C@H](n4cnc5c(N)ncnc54)O[C@@H]3COP(=O)(S)O[C@H]3[C@@H](O)[C@H](n4ccc5c(=O)[nH]c(N)nc54)O[C@@H]3COP(=O)(S)O[C@H]3[C@@H](O)[C@H](n4ccc(=O)[nH]c4=O)O[C@@H]3COP(=O)(S)O[C@H]3[C@@H](O)[C@H](n4cnc5c(N)ncnc54)O[C@@H]3COP(=O)(S)O[C@H]3[C@@H](O)[C@H](n4ccc5c(=O)[nH]c(N)nc54)O[C@@H]3COP(=O)(S)O[C@H]3[C@@H](O)[C@H](n4ccc(=O)[nH]c4=O)O[C@@H]3CO)[C@H]2O)c(=O)n1 (stereo partly drawn) | 102 | 0 | 183
